Measurements: ChEMBL document CHEMBL2384970, “Development of peptidomimetic boronates as proteasome inhibitors” (Eur J Med Chem, 2013)
Active and inactive are the calls of the source. The rule behind the calls is not given here.

Legend:
[1] = target: T1, Proteasome Macropain subunit MB1 (Homo sapiens) (UniProt P28074); test: Inhibition of human 20S proteasome chymotrypsin like activity using Suc-Leu-Leu-Val-Tyr-AMC as substrate at 20 uM measured over 10 mins by fluorescence assay relative to control
T1 sequence (whole entry): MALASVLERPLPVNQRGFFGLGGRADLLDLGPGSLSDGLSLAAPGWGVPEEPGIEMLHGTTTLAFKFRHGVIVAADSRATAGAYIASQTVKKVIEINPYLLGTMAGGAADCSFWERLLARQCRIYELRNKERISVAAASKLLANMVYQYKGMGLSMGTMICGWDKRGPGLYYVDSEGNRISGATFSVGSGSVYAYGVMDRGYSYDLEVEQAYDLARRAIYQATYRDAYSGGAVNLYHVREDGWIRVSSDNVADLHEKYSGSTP
Summary of the method: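 Screening run at a single […] inhibitor concentration against purified human erythrocyte 20S proteasome, using an equal amount of DMSO as the negative control. AMC fluorescence read at ex 380/em 460 nm continuously for 10 min.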

[2] = target: T2, Proteasome Macropain subunit MB1 (Homo sapiens, UniProt P28074); test: Inhibition of human 20S proteasome chymotrypsin like activity using Suc-Leu-Leu-Val-Tyr-AMC as substrate measured over 10 mins by fluorescence assay
T2 sequence (P28074 whole entry): T1 sequence (whole entry)

[3] = target: Proteasome Macropain subunit (Homo sapiens) (UniProt P49721); test: Inhibition of human 20S proteasome trypsin like activity using Boc-Leu-Leu-Arg-Arg-AMC as substrate at 20 uM measured over 10 mins by fluorescence assay; details: in the assay text read “Boc-Leu-Arg-Arg-AMC” for “Boc-Leu-Leu-Arg-Arg-AMC”
Summary of the method: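 Tryptic activity of human erythrocyte 20S proteasome at 0.0025 mg mL1, 30 °C, in 50 mM Tris pH 7.4, 50 mM NaCl, 0.5 mM EDTA, 0.03% SDS, 7.5% DMSO. Compound at […]. Boc-Leu-Arg-Arg-AMC at […]. Continuous 10-min fluorescence reading (ex 380/em 460 nm) against a DMSO control.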

Homo sapiens = species on record: Homo sapiens; test: Selectivity ratio of Ki for human 20S proteasome post-glutamyl peptide hydrolyzing activity to Ki for human 20S proteasome chymotrypsin like activity
Proteasome component C5 = target: T3, Proteasome component C5 (Homo sapiens, UniProt P20618); test: Inhibition of human 20S proteasome post-glutamyl peptide hydrolyzing activity using Z-Leu-Leu-Glu-AMC as substrate measured over 10 mins by fluorescence assay
T3 sequence (P20618 whole entry): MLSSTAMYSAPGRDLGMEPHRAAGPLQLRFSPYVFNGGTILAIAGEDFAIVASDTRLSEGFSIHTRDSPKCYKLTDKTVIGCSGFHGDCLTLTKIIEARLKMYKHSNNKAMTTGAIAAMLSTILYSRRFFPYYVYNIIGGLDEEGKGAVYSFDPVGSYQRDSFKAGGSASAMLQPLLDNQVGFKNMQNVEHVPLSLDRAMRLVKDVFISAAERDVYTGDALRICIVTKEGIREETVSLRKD

[4] = Inhibition of bovine pancreatic alpha-chymotrypsin using Suc-Leu-Leu-Val-Tyr-AMC as substrate measured over 10 mins by fluorescence assay; set-up: species or system Bos taurus
Summary of the method: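 Bovine pancreatic alpha-chymotrypsin ([…] as printed) incubated at 20 °C with test compound in 50 mM Tris pH 8.0, 100 mM NaCl, 5 mM EDTA, 7.5% DMSO. Substrate at […] final. Product release followed over 10 min. Ki obtained from progress curves fitted to a 4-parameter IC50 equation and corrected for substrate.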

Sequence of Proteasome Macropain subunit (Homo sapiens) (P49721 whole entry): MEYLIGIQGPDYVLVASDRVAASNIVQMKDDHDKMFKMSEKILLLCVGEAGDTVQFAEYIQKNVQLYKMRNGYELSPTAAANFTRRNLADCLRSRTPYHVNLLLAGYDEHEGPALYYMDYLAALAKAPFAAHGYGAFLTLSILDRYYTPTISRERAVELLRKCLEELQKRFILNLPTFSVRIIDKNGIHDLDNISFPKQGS

SMILES | inhibition [1] | Ki [2] | inhibition [3] | Ratio Ki (Homo sapiens) | Ki (Proteasome component C5) | Ki [4]
CCN(CC)c1ccn(CC(=O)N[C@@H](CC(C)C)B(O)O)c(=O)c1 | > 40% | 800 nM | inactive | 5.5 | – | –
C=CCN1CCN(c2ccn(CC(=O)N[C@@H](CC(C)C)B(O)O)c(=O)c2)CC1 | > 40% | 5900 nM | inactive | – | Not Active | –
CC(C)C[C@H](NC(=O)[C@H](C)n1ccc2ncccc2c1=O)B(O)O | > 40% | 1340 nM | inactive | 10 | – | 9160 nM
CC(C)C[C@H](NC(=O)Cn1ccc(Nc2ccccc2)cc1=O)B(O)O | > 40% | 98 nM | inactive | 52 | – | 12700 nM
CC(C)C[C@H](NC(=O)Cn1ccc(N2CCCCC2)cc1=O)B(O)O | > 40% | 300 nM | inactive | – | – | –
CC(C)C[C@H](NC(=O)Cn1ccc(N2CCN(C)CC2)cc1=O)B(O)O | 30% | – | inactive | – | – | –
CC(C)C[C@H](NC(=O)Cn1ccc(N2CCOCC2)cc1=O)B(O)O | > 40% | 1450 nM | inactive | – | – | –

More lines, now with the values ahead:

inhibition [1] | Ki [2] | inhibition [3] | Ratio Ki (Homo sapiens) | Ki (Proteasome component C5) | Ki [4] | SMILES
> 40% | 440 nM | inactive | – | – | – | CC(C)C[C@H](NC(=O)Cn1ccc2ncccc2c1=O)B(O)O
> 40% | – | – | – | – | – | CC(C)C[C@H](NC(=O)[C@H](Cc1ccccc1)NC(=O)c1cnccn1)B(O)O
> 40% | 170 nM | inactive | – | – | – | CC(C)C[C@H](NC(=O)Cn1cc(Br)c2ncccc2c1=O)B(O)O
> 40% | 1620 nM | inactive | – | – | – | CC(C)C[C@H](NC(=O)Cn1ccc2c(c1=O)CCCN2C)B(O)O
> 40% | 260 nM | inactive | 5.3 | – | – | CC(C)C[C@H](NC(=O)Cn1ccccc1=O)B(O)O
